Reference: ChEMBL document CHEMBL5029146, “Single Diastereomers of the Clinical Anticancer ProTide Agents NUC-1031 and NUC-3373 Preferentially Target Cancer Stem Cells In Vitro” (J Med Chem, 2021)
Calls of active or inactive are those of the source. No cut-off for these calls is given here.

Legend:
[1] = test system: KG-1a; assay: Cytotoxicity against human KG-1a cells assessed as reduction in leukemic stem cells fraction at >= 0.07 uM after 48 hrs by FACS assay; format: functional, cell-based; conditions: dose microM >=0.07, time 48.0 hrs
Method in brief: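 KG1a AML cells were kept in RPMI with 20% foetal calf serum and penicillin/streptomycin, then exposed to a wide concentration range of each nucleoside or ProTide. Cells were stained with anti-CD34 (FITC) and anti-CD38 (PE) and read by flow cytometry. The CD34⁺/CD38⁻ stem-cell subset was expressed as a percentage of viable cells. Results are the mean ±SEM of five independent experiments.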

[2] = test system: KG-1a; assay: Cytotoxicity against human KG-1a cells assessed as cell death incubated for 72 hrs by flow cytometry based Annexin V/7-AAD assay; format: functional
Method in brief: (§1)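 Cell suspensions from confluent flasks (10^5 cells per well) exposed 72 h at 37°C, humidified 5% CO2, to compound over experimentally set concentration ranges, with drug-free controls. Cells harvested by centrifugation, Annexin V/7-AAD flow cytometry. Triplicate experiments; LC50 by non-linear regression of sigmoidal dose-response curves, mean ± SEM.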

[3] = test system: MDA-MB-231; assay: Cytotoxicity against human MDA-MB-231 cells incubated for 72 hrs by flow cytometry using Annexin V/7-AAD assay; format: functional; conditions: read-out: LC50 (the source's name); method in brief: as §1
[4] = test system: HCT-116; assay: Cytotoxicity against human HCT-116 cells assessed as cell death incubated for 72 hrs by flow cytometry based Annexin V/7-AAD assay; format: functional; conditions: read-out: LC50 (the source's name); method in brief: as §1
[5] = test system: HT-29; assay: Cytotoxicity against human HT-29 cells assessed as cell death incubated for 72 hrs by flow cytometry based Annexin V/7-AAD assay; format: functional; conditions: read-out: LC50 (the source's name); method in brief: as §1
[6] = test system: SW-620; assay: Cytotoxicity against human SW-620 cells assessed as cell death incubated for 72 hrs by MTS assay; format: functional; conditions: read-out: LC50 (the source's name)
Method in brief: (§2)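 Contracted MTS viability test (BxPC-3, MIA PaCa-2, HT-29, SW620), cells plated the day before dosing. 72 h exposure to 9 serial 3.16-fold dilutions, highest 198 μM, then MTS for 4 h at 37°C and absorbance read. Run in duplicate; LC50 (concentration giving 50% cell death) taken from curve fit as mean.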

[7] = Stability in human plasma assessed as half life; format: ADME, cell-free; conditions: time <=24 hrs
[8] = Metabolic stability in cryopreserved human hepatocytes assessed as half life at 1 uM for 60 mins by HPLC-MS/MS analysis; format: ADME, cell-based, Hepatocyte
Method in brief: (§3)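 Pooled cryopreserved human hepatocytes thawed, washed and resuspended in Krebs-Henseleit buffer pH 7.3. Compound at 1 μM final, incubated 0 and 60 min at 37°C/5% CO2. Quenched with acetonitrile, centrifuged; supernatant analysed by HPLC-MS/MS.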

[9] = Metabolic stability in cryopreserved human hepatocytes assessed as parent compound remaining at 1 uM for 60 mins by HPLC-MS/MS analysis; format: ADME, cell-based, Hepatocyte; conditions: cryopreserved hepatocytes, read-out: Stability; method in brief: as §3
[10] = test system: KG-1a; assay: Potency index, ratio of FUDR LC50 to test compound LC50 for human KG-1a cells incubated for 72 hrs by flow cytometry using Annexin V/7-AAD assay; format: functional
Method in brief: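 Annexin V/7-AAD flow cytometry after 72 h exposure at 37°C, 5% CO2, drug-free controls included, triplicate. LC50 by non-linear regression. Index is reference nucleoside LC50 (5-FU for HT-29, FUDR for KG1a) divided by test compound LC50.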

[11] = test system: LNCaP; assay: Cytotoxicity against human LNCaP cells assessed as cell death incubated for 72 hrs by flow cytometry based Annexin V/7-AAD assay; format: functional; conditions: read-out: LC50 (the source's name); method in brief: as §1
[12] = test system: BXPC-3; assay: Cytotoxicity against human BXPC-3 cells assessed as cell death incubated for 72 hrs by MTS assay; format: functional; conditions: read-out: LC50 (the source's name); method in brief: as §2
[13] = test system: MIA PaCa-2; assay: Cytotoxicity against human MIA PaCa-2 cells assessed as cell death incubated for 72 hrs by MTS assay; format: functional; conditions: read-out: LC50 (the source's name); method in brief: as §2
[14] = test system: KG-1a; assay: Cytotoxicity against human KG-1a cells assessed as reduction in leukemic stem cells fraction >= 0.25 uM measured after 48 hrs by FACS assay; format: functional, cell-based; conditions: dose microM >=0.25, time 48.0 hrs
[15] = Prodrug activation assessed as carboxypeptidase Y-mediated metabolite A release measured upto 120 mins by NMR analysis; format: ADME; conditions: saccharomyces cerevisiae, 2 h
Method in brief: (§4)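 ProTide (3.5 mg) in acetone-d6 with Trizma buffer pH 7.6. Control 31P NMR taken, then carboxypeptidase Y (0.1 mg in Trizma) added. 31P NMR spectra (202 MHz, 25°C) collected with 64 scans every 7 min. Parent and metabolite A/C fractions followed by peak integration over time.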

[16] = Prodrug activation assessed as carboxypeptidase Y-mediated metabolite C release measured upto 120 mins by NMR analysis; format: ADME; conditions: saccharomyces cerevisiae, 2 h; method in brief: as §4
[17] = test system: SW-620; assay: Potency index, ratio of 5-FU LC50 to test compound LC50 for human SW-620 cells incubated for 72 hrs by MTS assay; format: functional
Method in brief: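 SW620 MTS assay: 72 h exposure to 9 serial 3.16-fold dilutions from 198 μM, MTS 4 h at 37°C, absorbance read, duplicate. LC50 from curve fit; index is 5-FU LC50 divided by test compound LC50.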

[18] = Prodrug activation assessed as carboxypeptidase Y-mediated metabolism by measuring compound remaining within 10 mins by NMR analysis; format: ADME; conditions: saccharomyces cerevisiae; method in brief: as §4
[19] = test system: KG-1a; assay: Cytotoxicity against human KG-1a cells assessed as reduction in leukemic stem cells fraction up to 5 uM measured after 48 hrs by FACS assay; format: functional, cell-based; conditions: dose microM <=5, time 48.0 hrs

In the case of `C[C@H](NP(=O)(OC[C@H]1O[C@@H](n2cc(F)c(=O)[nH]c2=O)C[C@@H]1O)Oc1cccc2ccccc12)C(=O)OCc1ccccc1` (stereo in doubt; form 3), the Activity [1] was “Active”.
`C[C@H](NP(=O)(OC[C@H]1O[C@@H](n2cc(F)c(=O)[nH]c2=O)C[C@@H]1O)Oc1cccc2ccccc12)C(=O)OCc1ccccc1` (stereo in doubt; form 1) [FOSIFLOXURIDINE NAFALBENAMIDE] gave an LC50 ([2]; 72 h) of 53 nM, a CC50 ([3]; Homo sapiens, MDA-MB-231, 72 h) of 2800 nM and a CC50 ([4]; Homo sapiens, HCT-116, 72 h) of 3100 nM. It also gave a CC50 ([5]; Homo sapiens, HT-29, 72 h) of 1700 nM, a CC50 ([6]; Homo sapiens, SW-620, 72 h) of 1840 nM and a half-life [7] of 582 min. The half-life at 1 µM ([8]; cryopreserved hepatocytes) was 34 min, the remaining at 1 h, 1 µM [9] was 30% and the RatioLC50 [10] was 23.
`C[C@H](N[P@@](=O)(OC[C@H]1O[C@@H](n2ccc(N)nc2=O)C(F)(F)[C@@H]1O)Oc1ccccc1)C(=O)OCc1ccccc1` showed an LC50 [2] of 250 nM, a CC50 ([5]; Homo sapiens, HT-29, 72 h) of 1000 nM and a CC50 [11] of 3400 nM. For the same compound, the CC50 [12] was 1290 nM, the CC50 [13] was 190 nM and the Activity [14] was “Active”. The Drug metabolism [15] was “Metabolite_Notdetected” and the Drug metabolism [16] was “Metabolite_Detected”.
Compound `C[C@H](NP(=O)(OC[C@H]1O[C@@H](n2cc(F)c(=O)[nH]c2=O)C[C@@H]1O)Oc1cccc2ccccc12)C(=O)OCc1ccccc1` (stereo in doubt; form 3) [FOSIFLOXURIDINE NAFALBENAMIDE] has an LC50 ([2]; 72 h) of 55 nM, a CC50 ([3]; 72 h) of 2500 nM and a CC50 ([4]; 72 h) of 2600 nM. It also gave a CC50 ([5]; 72 h) of 1500 nM, a CC50 ([6]; 72 h) of 1460 nM and a RatioLC50 [17] of 4. The t1/2 ([8]; hepatocytes, 1 h, 1 µM) was 47 min and the Activity [18] was 28%.
Compound `O=c1[nH]cc(F)c(=O)[nH]1` [FLUOROURACIL] has an LC50 [2] of 1400 nM, a CC50 ([3]; Homo sapiens, MDA-MB-231, 72 h) of 12600 nM and a CC50 ([4]; Homo sapiens, HCT-116, 72 h) of 3700 nM. The CC50 ([5]; Homo sapiens, HT-29, 72 h) was 5500 nM, the CC50 ([6]; Homo sapiens, SW-620, 72 h) was 7980 nM and the half-life [7] was 8 min. For the same compound, the Activity [19] was “inactive”.
